Kir21 block = inhibitors of mouse Kir2.1 inward-rectifier potassium channel; Inward rectifier potassium channel 2 (Mus musculus), P35561; HEK293-Kir2.1, FluxOR thallium flux fluorescence; hits give low values; B-score at 10 µM; actives 0.85% (n = 310,000); AID 1672, 2009;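 active means fluorescence ratio B-score at or below minus 3 SD of library scores, with starting-brightness B-score within 2 SD, cut at about -4.2 in these data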;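 further: channel flux triggered by added potassium and thallium sulfate stimulus; B-score of peak minus minimum fluorescence over baseline after thallium stimulus; more negative B-score means stronger Kir2.1 block with less thallium influx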
KCNK9 block = KCNK9 potassium channel inhibitors, primary screen, HEK293 cells, thallium flux | Potassium channel subfamily K member 9 (Homo sapiens), Q9NPC2 | FluxOR thallium flux fluorescence; hits give low values | B-score at 10 µM | actives 1.2% (n = 310,000) | AID 488922, 2010;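 active means ratio B-score over 3 SD below the library mean, with starting fluorescence within 5 SD of its mean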;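 further: negative B-score means less thallium flux so channel inhibition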
hERG protect = hERG rescue from dofetilide block, primary screen, cell-based, CHO-hERG, FluxOR thallium flux, dofetilide IC70 | Voltage-gated inwardly rectifying potassium channel KCNH2 (Homo sapiens), Q12809 | dofetilide IC70 present | activation (rescue from dofetilide block), less the hit threshold, % at 10 µM | actives 0.51% (n = 310,000);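 active means activation above the mean of controls blocked by dofetilide plus 5 SD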;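 further: thallium influx through hERG after potassium depolarization seen as dye fluorescence rise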
KCNK3 block = human KCNK3 channel inhibitors, primary screen, CHO cells, FluxOR thallium flux, B-score | Potassium channel subfamily K member 3 (Homo sapiens), O14649 | FluxOR fluorescence; hits give low values | B-score at 10 µM | actives 0.84% (n = 340,000) | AID 602410, 2012;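 active means B-score under library mean minus 4 SD, starting fluorescence ratio at most library mean plus 5 SD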;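 further: more negative B-score means stronger inhibition of thallium flux through KCNK3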
KCNQ1 pot = potentiators or activators of KCNQ1 channel, primary screen, cell-based, thallium flux, high-throughput | B-score at 10 µM | Potassium voltage-gated channel subfamily KQT member 1 (Homo sapiens), P51787 | actives 0.35% (n = 310,000) | CHO-K1 KCNQ1, thallium flux FluxOR fluorescence; hits give high values | AID 2648, 2010;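 active means fluorescence ratio B-score, a plate-corrected score, at least three library SD, with initial intensity B-score within 5 SD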
Target sequence (P51787 whole entry, looked up): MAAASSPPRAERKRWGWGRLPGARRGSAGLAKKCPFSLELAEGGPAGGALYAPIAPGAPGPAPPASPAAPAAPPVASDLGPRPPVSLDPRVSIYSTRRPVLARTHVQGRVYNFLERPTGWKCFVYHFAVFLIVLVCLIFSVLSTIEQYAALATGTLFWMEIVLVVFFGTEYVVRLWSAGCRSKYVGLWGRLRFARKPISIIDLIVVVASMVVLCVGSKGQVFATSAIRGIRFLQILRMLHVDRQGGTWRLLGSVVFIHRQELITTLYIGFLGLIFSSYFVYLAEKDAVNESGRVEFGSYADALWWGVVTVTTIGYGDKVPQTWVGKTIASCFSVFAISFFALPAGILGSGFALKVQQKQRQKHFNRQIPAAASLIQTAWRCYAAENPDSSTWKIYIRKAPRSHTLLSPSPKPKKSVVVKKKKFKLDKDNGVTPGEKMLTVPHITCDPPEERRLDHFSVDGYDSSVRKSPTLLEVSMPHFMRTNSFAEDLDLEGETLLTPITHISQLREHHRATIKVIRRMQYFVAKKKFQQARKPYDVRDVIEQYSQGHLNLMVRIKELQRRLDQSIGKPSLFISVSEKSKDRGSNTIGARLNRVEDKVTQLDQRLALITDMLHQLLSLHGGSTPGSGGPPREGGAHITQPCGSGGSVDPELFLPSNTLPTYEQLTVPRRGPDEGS
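assay system = KCNQ1-transfected CHO-K1 cells | medium = assay buffer with matched DMSO | probe or stimulus = depolarizing K+/Tl+ stimulus, K2SO4 and Tl2SO4 each 12.5 mM in 5x stock | dosing = single dose | incubation = dye 90 min, compound 20 min, room temperature | detection = kinetic FluxOR fluorescence, 10 s baseline plus 110 s post-stimulus | evaluation = ratio B score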
KCNQ1 block = inhibitors of human KCNQ1 channel, primary screen, cell-based, thallium flux, high-throughput; Potassium voltage-gated channel subfamily KQT member 1 (Homo sapiens), P51787; CHO-K1 KCNQ1, FluxOR thallium flux fluorescence; hits give high values; B-score at 10 µM; actives 1.3% (n = 310,000); AID 2642, 2010;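 active means compounds whose thallium flux B-score, printed positive for inhibition, exceeds three library SD while starting fluorescence stays within three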;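 further: channel opened by potassium depolarization with thallium stimulus after 20 min compound exposure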
Numbers without * were called inactive; i = inactive; . = not tested or not shown. Only some compounds are listed: those with a hit (about 3.7% of all), similar ones and a draw of the others.

SMILES	Kir21 block	KCNK9 block	hERG protect	KCNK3 block	KCNQ1 pot	KCNQ1 block
Cc1ccc2c(c1)C(=O)CC(c1ccc3c(c1)OCCO3)O2 (configuration not stated)	0.75	i	-4	i	i	i
O=c1sc2ccccc2n1COc1ccccc1	.	.	.	i	.	.
N#Cc1nc(COc2ccc(Cl)cc2Cl)oc1N1CCN(c2ccccc2)CC1	0.68	-6.6*	-17	i	i	i
COc1ccc(C(=O)CC(SCC(NC(C)=O)C(=O)O)c2ccc(Cl)cc2)cc1OC (configuration not stated)	0.52	i	-9	i	i	i
Cc1ccc(S(=O)(=O)N2CCN(C(=O)COC(=O)COc3cccc4c3OC(C)(C)C4)CC2)cc1	-1.6	i	-10	i	i	i
COCc1c(C(=O)Nc2cccc(S(=O)(=O)N3CCCCC3)c2)oc2ccccc12	.	.	.	-9.3*	.	.
O=C(N=C1SC2CS(=O)(=O)CC2N1Cc1ccccc1)C1CCCCC1 (configuration not stated)	-0.11	i	-14	i	i	i
CC1(C)N=C(N)NC(Nc2cccc(Br)c2)=N1	0.07	i	-6	i	9*	i
CCCCCCCCCCCCCCCC[N+](C)(C)CCl	.	.	.	i	.	.
CC(=O)c1cccc(OC(=O)Oc2cccc(C(C)=O)c2)c1	.	.	.	i	.	.
CC1CCc2sc(C(=O)NN=C3CCC(c4ccccc4)CC3)cc2C1 (configuration not stated)	1.1	i	-5	i	i	i
Cc1ccc(NC(=O)COc2ccccc2C(=O)NCCN(C)C)cc1	0.95	i	6.9*	.	i	i
CCC1=C(OC(=O)N(CC)CC)N2C(=O)OC(=NCCc3c[nH]c4ccccc34)[C@]2(Cc2ccccc2)[C@H]2C1=CC[C@H]1C(=O)N(CC)C(=O)[C@H]12	0.46	-6.8*	-11	i	i	i
Cc1nnc(NC(=O)CCn2cnc3ccccc3c2=O)s1	-0.91	i	-12	i	i	i
COC(=O)C(CC(C)C)NC(=O)CSc1nc(-c2ccccc2)c(C#N)c(=O)[nH]1 (configuration not stated)	-0.31	i	5.3*	i	i	i
COc1ccc(CNCC(O)COc2ccc(C(C)(C)c3ccccc3)cc2)cc1 (configuration not stated)	-5.7*	i	-27	i	i	i
CCC1(C)Cc2c(sc3nc(SC)[nH]c(=S)c23)CO1 (configuration not stated)	2.1	i	49*	.	74*	i
Cc1cccc(C)c1-n1nnnc1S(=O)(=O)Cc1ccccc1Cl	.	.	.	-8.7*	.	.
Oc1c(Cl)cc(Cl)cc1C(C#Cc1ccccc1)N1CCOCC1 (configuration not stated)	-1.2	-7.1*	-11	i	i	i
COc1ccccc1/C=C1\CCC(C2CCCC2)C1=O (configuration not stated)	-0.06	i	-2	i	i	i
CCN1CCN(CCNC(=O)c2ccc(/C=C3\Sc4ccccc4N(Cc4ccccc4F)C3=O)cc2)CC1	-4.7*	i	-31	i	i	7*
O=C(Cc1cccc(NC(=O)C2CCCN(C(=O)C3CCCCC3)C2)c1)Nc1ccc(C(=O)N2CCCCC2)cc1 (configuration not stated)	.	.	.	i	.	.
Cc1c(NC(=O)c2ccc(-c3ccccc3)cc2)cccc1C(=O)O	0.68	i	-9	i	i	i
CCSc1nc(C2CC2)cc(-c2cccs2)c1C#N	-0.29	-6.8*	-7	i	i	i
O=C(Nc1nc2c(F)cccc2s1)c1ccco1	-0.93	i	-7	i	i	i
SMILES	Kir21 block	KCNK9 block	hERG protect	KCNK3 block	KCNQ1 pot	KCNQ1 block
FC(F)(F)c1ccc(Cl)c(-n2c(Cc3cccs3)n[nH]c2=S)c1	-2.5	i	-17	i	i	i
O=C(NC1CCCC1)c1ccc(Br)o1	-0.51	i	4.6*	i	i	i
Cc1ccc(C2=CSC3=NS(=O)(=O)CCN23)cc1	-1.5	i	1	i	9*	i
Cc1ccc(N(Cc2ccccc2)C(=O)c2ccc(Cl)c(S(=O)(=O)N3CCOCC3)c2)cc1	-0.11	i	-16	i	i	i
CC1CCN(C(=S)NC(=O)c2ccc(C(C)(C)C)cc2)CC1	1.1	i	14*	i	29*	i
CC(C)(C)C1CCC(C(=O)OCC(=O)c2ccc[nH]2)CC1 (configuration not stated)	-5.3*	i	-4	i	i	i
Cc1onc(-c2ccccc2)c1C(=O)N/N=C/c1c(F)cccc1Cl	-0.69	i	-8	i	i	i
CC(C)c1ccc(NC(=O)Cn2c(=O)oc3ccccc32)cc1	0.84	i	-2	i	i	i
CCOC(=O)CSc1nnc(CNc2ccc(Cl)cc2)n1Cc1ccccc1	-2.5	i	-15	i	i	8*
COc1cccc(N=C2NC(=O)/C(=C/c3cc([N+](=O)[O-])ccc3O)S2)c1	-0.36	i	-10	i	i	7*
CCn1nc(C)cc1C(=O)N1CCCC(CCC(=O)NCc2ccccc2F)C1 (configuration not stated)	1.6	i	-6	i	i	i
CCCCC/C=C/C1=CC(=O)C[C@H](c2ccc(OC)c(OC)c2)C1	.	.	.	i	.	.
COc1ccc(NC(=O)C(=O)N2N=C(C(C)C)CC2(O)C(F)(F)F)cc1 (configuration not stated)	-1.1	i	2	i	i	6*
Oc1ccccc1/C=N/NC(=S)NC1CC2CC1C1C=CCC21 (configuration not stated)	0.03	i	-11	i	i	i
CCN(CCCNC(=O)c1nn(C)c2c1CS(=O)(=O)c1ccccc1-2)Cc1ccccc1	-0.73	i	-9	i	i	i
CCOc1ccc2ccccc2c1CNCCc1ccc(S(N)(=O)=O)cc1	-4.4*	i	-3	i	i	i
CCOC(=O)c1sc(NC(=O)c2cc(-c3ccccc3C)nc3ccccc23)c(C#N)c1C	-1.7	i	-28	i	i	10*

Screens as filed in PubChem BioAssay.
